The text below walks through data of ChEMBL document CHEMBL1926540, “Conformationally restricted analogs of the direct thrombin inhibitor FM 19” (Bioorg Med Chem, 2011).

In this assay the target is Prothrombin (Homo sapiens, UniProt P00734). The assay can be described thus: Inhibition of human alpha-thrombin using sarcosine-Pro-Arg-p-nitroanilide as substrate preincubated for 5 mins before substrate addition measured after 10 mins by spectrophotometry. The procedure, abridged: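 Human α-thrombin (>95% pure, 5070 U/mg) kept on ice in assay buffer (10 mM Tris, 150 mM NaCl, pH 7.6). Enzyme preincubated with peptide 5 min at 37 °C, then chromogenic substrate added. Final concentrations: 2 nM enzyme, 200 substrate. Nine peptide concentrations, each in triplicate.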

The compound `Cc1ccc(C[C@H](NC(=O)[C@@H](C)NC(=O)[C@@H]2CCCN2C(=O)[C@@H]2C[C@@H]3CCCC[C@@H]3N2C(=O)[C@@H](N)CCCN=C(N)N)C(N)=O)cc1` registered an IC50 of 73 µM.

The compound `Cc1ccc(C[C@H](NC(=O)[C@@H](C)NC(=O)[C@@H]2CCCN2C(=O)[C@@H]2C[C@@H]3CCCC[C@@H]3N2C(=O)[C@H]2CC[C@@H](N=C(N)N)CC2)C(N)=O)cc1` registered an IC50 of 19.5 µM.

`Cc1ccc(C[C@H](NC(=O)[C@@H](C)NC(=O)[C@@H]2CCCN2C(=O)[C@@H]2C[C@@H]3CCCC[C@@H]3N2C(=O)[C@H](N)CCCN=C(N)N)C(N)=O)cc1`: the IC50 was determined as 4.4 µM. Compared with the last compound, the IC50 is about 4.4-fold lower.

`Cc1ccc(C[C@H](NC(=O)[C@@H](C)NC(=O)[C@@H]2CCCN2C(=O)[C@@H]2C[C@@H]3CCCC[C@@H]3N2C(=O)[C@H](C)CCCN=C(N)N)C(N)=O)cc1`: inhibition was half-maximal at 98 µM (IC50).

In turn, `Cc1ccc(C[C@H](NC(=O)[C@@H](C)NC(=O)[C@@H]2CCCN2C(=O)[C@@H]2C[C@@H]3CCCC[C@@H]3N2C(=O)c2ccc(NC(=N)N)cc2)C(N)=O)cc1` had an IC50 of 0.57 µM.

As for `Cc1ccc(C[C@H](NC(=O)[C@@H](C)NC(=O)[C@@H]2CCCN2C(=O)[C@@H]2C[C@@H]3CCCC[C@@H]3N2C(=O)Cc2cccc(C(=N)N)c2)C(N)=O)cc1`, the IC50 is 26.2 µM. This IC50 lies about 46-fold higher than the previous one.

Regarding `Cc1ccc(C[C@H](NC(=O)[C@@H](C)NC(=O)[C@@H]2CCCN2C(=O)[C@@H]2C[C@@H]3CCCC[C@@H]3N2C(=O)c2ccc(C(=N)N)cc2)C(N)=O)cc1`, 0.51 µM corresponded to half-maximal inhibition (IC50).

With `Cc1ccc(C[C@H](NC(=O)[C@@H](C)NC(=O)[C@@H]2CCCN2C(=O)[C@@H]2C[C@@H]3CCCC[C@@H]3N2C(=O)c2cccc(C(=N)N)c2)C(N)=O)cc1`, the IC50 is 1.03 µM.

For `Cc1ccc(C[C@H](NC(=O)[C@@H](C)NC(=O)[C@@H]2CCCN2C(=O)[C@@H]2C[C@@H]3CCCC[C@@H]3N2C(=O)[C@@H](C)CCCN=C(N)N)C(N)=O)cc1`, the IC50 came out at 9.8 µM. This IC50 lies about 9.5-fold higher than the previous one.

`Cc1ccc(C[C@H](NC(=O)[C@@H](C)NC(=O)[C@@H]2CCCN2C(=O)[C@@H]2C[C@@H]3CCCC[C@@H]3N2C(=O)Cc2ccc(C(=N)N)cc2)C(N)=O)cc1` displayed an IC50 of 0.45 µM.

As to `Cc1ccc(C[C@H](NC(=O)[C@@H](C)NC(=O)[C@@H]2CCCN2C(=O)[C@@H]2C[C@@H]3CCCC[C@@H]3N2C(=O)[C@H]2CC[C@H](N=C(N)N)CC2)C(N)=O)cc1`, half-maximal inhibition (IC50) required 2.5 µM.

In turn, H-RPPGF-OH gave an IC50 of 601 µM.
